Sampled rows, rich in hits. Any-hit rate of the full collection: about 3.6%.
FID counter = displaces DNA intercalator in HCV helicase counter-screen | DNA fluorescent intercalator displacement, fluorescence | inhibition, % at 7.9 µM | 0.17% of 290,000 active | AID 1845; in the data active = inhibition above about 37%;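 note: higher means more ethidium bromide displaced from hairpin DNA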
EBNA-1 inhibitor = blocks EBNA-1 binding to DNA; EBNA-1 DNA binding, fluorescence polarization; inhibition, % at 14.8 µM; 0.34% of 300,000 active; AID 1950; in the data active = inhibition above about 28%
GRIN3A LBD mod = modulates the human NR3A ligand-binding domain | AID 1259313 | Tm shift relative to glycine control, % at 25 µM | 2.5% of 340,000 active | NR3A LBD differential scanning fluorimetry, Tm shift; 0% = protein alone, 100% = glycine-bound protein;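 active = melting temperature shift of at least 10% of the positive control shift, at one fixed dose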
HCV NS3 hel inh = inhibitors of Hepatitis C virus NS3 helicase | 0.56% of 290,000 active | AID 1800 | inhibition, % at 10.9 µM | NS3 helicase DNA unwinding, Cy5 molecular beacon fluorescence;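 active = inhibition above the mean of all tested compounds plus 3 SD, set per campaign, cut at about 35% in these data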
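System: Hepatitis C virus NS3 helicase domain fragment enzyme | Reagent: Annealed dual-labelled DNA beacon duplex, ATP-started | Compound dosing: 10.9 µM single point, 0.8% DMSO | Incubation: 1 h reaction at 25 °C, ATP-initiated | Technique: Cy5 fluorescence | Evaluation: Percent inhibition from t60/t0 fluorescence ratio | Benchmarks: Low DMSO, high thioflavine S at 110 µM | Replication: Singlicate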
ZTA DNA inh = counter-screen for EBNA-1 inhibitors: inhibitors of Epstein-Barr virus ZTA; ZTA-DNA binding, fluorescence polarization; inhibition, % at 11 µM; 0.15% of 320,000 active; in the data active = inhibition above about 33%
Target sequence (P03206 whole entry, looked up): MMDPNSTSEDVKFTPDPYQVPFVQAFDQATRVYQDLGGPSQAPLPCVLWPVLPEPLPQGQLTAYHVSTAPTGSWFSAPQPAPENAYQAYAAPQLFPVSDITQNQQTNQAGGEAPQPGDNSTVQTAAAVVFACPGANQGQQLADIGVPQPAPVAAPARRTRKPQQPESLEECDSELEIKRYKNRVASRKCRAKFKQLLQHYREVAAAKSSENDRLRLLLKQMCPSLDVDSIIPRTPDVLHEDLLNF
FGF22 binding = shifts melting point of recombinant human FGF22; recombinant FGF22 thermal shift, SYPRO orange fluorescence; percent of sucrose octasulfate shift, DMSO zero; activity (Tm shift, normalised), % at 9.99 µM; 1.5% of 340,000 active; Q9HCT0;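 active = mean Tm shift, scaled 0 neutral to 100 positive control, at about 1.3% or above, every replicate too, limit read from the data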
Target sequence (Q9HCT0 whole entry, looked up): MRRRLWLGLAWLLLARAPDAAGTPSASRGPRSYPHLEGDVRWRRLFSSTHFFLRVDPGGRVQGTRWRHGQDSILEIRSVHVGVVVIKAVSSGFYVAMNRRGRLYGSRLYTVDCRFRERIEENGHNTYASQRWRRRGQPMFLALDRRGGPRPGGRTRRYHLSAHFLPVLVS
Hits are given with their value; i = inactive; nt = no result shown.

SMILES	FID counter	EBNA-1 inhibitor	GRIN3A LBD mod	HCV NS3 hel inh	ZTA DNA inh	FGF22 binding
CC(C)(CO)NCc1ccc(Br)cc1	i	i	i	i	i	43
Cc1ccc(S(=O)(=O)N(C)CC(=O)O/N=C(\N)c2ccc([N+](=O)[O-])cc2)cc1	i	i	21	i	i	nt
Clc1ccc2[nH]c(-c3ccccc3)cc2c1	i	i	20	i	i	nt
Cc1ccc(NC(=O)c2ccccc2NS(=O)(=O)c2ccc(F)cc2)cc1S(=O)(=O)N1CCCCC1	i	i	28	i	i	i
Fc1ccccc1COc1ccccc1/C=N/Nc1nc(N2CCCC2)nc(N2CCCC2)n1	i	i	i	i	i	nt
Cc1ccc(S(=O)(=O)N(C)C[C@H]2Oc3ccc(NS(C)(=O)=O)cc3C(=O)N([C@H](C)CO)C[C@@H]2C)cc1	nt	nt	nt	nt	nt	i
C[C@@H]1CN([C@@H](C)CO)C(=O)c2cc(NC(=O)Cc3ccccc3)ccc2O[C@@H](C)CCCCO[C@@H]1CN(C)S(=O)(=O)c1cn(C)cn1	nt	nt	nt	nt	nt	i
N#C/C(=N/Nc1ccc(OC(F)(F)F)cc1)C(N)=S	i	i	16	i	i	i
Nc1nc(-c2ccccc2)cn1/N=C/c1ccccc1	i	i	i	i	i	i
Cc1ccc(NS(=O)(=O)c2ccc(OCC(=O)Nc3cccc([N+](=O)[O-])c3)c(C)c2)cc1	i	i	26	i	i	nt
C[C@@H]1CN([C@@H](C)CO)C(=O)c2cc(NS(=O)(=O)c3cccs3)ccc2O[C@@H](C)CCCCO[C@H]1CN(C)C(=O)CCCN(C)C	nt	nt	nt	nt	nt	i
N#CCCn1cc(C(=O)Nc2ccc(C(=O)O)cc2)c(-c2cccs2)n1	i	i	i	i	i	i
Cc1[nH]c2ccc(F)cc2c1CCN(Cc1cccnc1)C(=S)Nc1cccc(F)c1	i	i	i	i	i	43.5
CCC1=NN2C(=N)/C(=C\c3cccn3-c3ccc(OC)cc3)C(=O)N=C2S1	i	i	i	i	i	i
Cc1ccc(NC(=O)c2ccc(-n3cccn3)c([N+](=O)[O-])c2)cc1	i	i	i	i	i	nt
CCC(=O)N1[C@H](CO)[C@H](c2ccccc2)C12CN(C(=O)CN1CCOCC1)C2	nt	nt	nt	nt	nt	i
C[C@H]1CN([C@@H](C)CO)S(=O)(=O)c2ccc(-c3cccc(C(=O)N(C)C)c3)cc2O[C@H]1CN(C)C(=O)Cc1ccccn1	nt	nt	nt	nt	nt	i
Nc1c(C(=O)Nc2ccc(S(=O)(=O)N3CCCC3)cc2)sc2nc3cc4c(cc3cc12)CCC4	i	i	i	i	i	nt
Cc1ccc(-c2cc(N)n(-c3ccccc3)n2)cc1	i	i	25.9	i	i	nt
CCOc1cc(N2CCOCC2)c(OCC)cc1NC(=O)COC(=O)C1CCCN1S(=O)(=O)c1ccccc1F (stereo not given)	nt	nt	26	nt	i	i
Cc1cc(=O)oc2cc(OC(=O)c3cncc(Br)c3)ccc12	i	i	i	i	i	44
CCCSc1nc2sc3c(c2c(=O)[nH]1)CCN(Cc1ccccc1)C3	i	i	i	i	i	nt
COc1cccc(C(C(=O)NC2CCCCC2)N(C(=O)c2cccs2)c2ccc3c(c2)OCO3)c1 (stereo not given)	i	i	i	i	i	44.2
COc1cccc(-c2cc(C(=O)Nc3c(C)nn(Cc4ccccc4C)c3C)no2)c1	i	i	11	i	i	nt
N#Cc1c(NC(=O)c2nc3ncccn3n2)sc2c1CCCCC2	i	i	18	i	i	nt
SMILES	FID counter	EBNA-1 inhibitor	GRIN3A LBD mod	HCV NS3 hel inh	ZTA DNA inh	FGF22 binding
O=C(COC(=O)c1cccc(S(=O)(=O)N2CCc3ccccc3C2)c1)NCc1ccco1	i	i	i	i	i	nt
C[C@@H]1CN([C@H](C)CO)C(=O)CCCn2cc(nn2)CO[C@H]1CN(C)Cc1ccccc1C(=O)O	nt	nt	nt	nt	nt	i
CCN(C[C@@H]1[C@@H](c2ccccc2)[C@H](CO)N1CC1CC1)C(C)=O	nt	nt	nt	nt	nt	i
COc1ccc(C(=O)CN2CCN(S(=O)(=O)c3cccc([N+](=O)[O-])c3)CC2)cc1OC	i	i	i	i	i	i
Clc1ccc2nc(-c3ccncc3)cc(-c3ccccc3)c2c1	i	i	24.2	i	i	nt
O=C(C[C@H]1CC[C@@H]2[C@H](COC[C@@H](O)CN2Cc2cccc(C(F)(F)F)c2)O1)NCc1ccncc1	nt	nt	nt	nt	nt	i
N#Cc1c(-c2ccccc2)cc(-c2ccc(O)cc2)nc1N	i	i	15	i	i	i
C[C@H]1CN([C@@H](C)CO)C(=O)c2cc(NS(=O)(=O)c3ccc(F)cc3)ccc2O[C@H]1CN(C)C	nt	nt	nt	nt	nt	i

Source: PubChem BioAssay (several laboratories)
